Source: ChEMBL document CHEMBL1145269, “Synthesis and evaluation of urea-based indazoles as melanin-concentrating hormone receptor 1 antagonists for the treatment of obesity” (Bioorg Med Chem Lett, 2005)

How the values were obtained:
[1] = Maximum plasma compound (10 mg/kg, p.o.) concentration in diet-induced obese mice; assay type: ADME, organism-based; set-up: dose 10 mg/kg, route oral; conditions: mouse, po
[2] = biological target: Melanin-concentrating hormone receptor 1 (Homo sapiens) (UniProt Q99705); assay: Inhibitory concentration against Melanin-concentrating hormone receptor 1 in human IMR-32 cells
[3] = Area under curve in diet-induced obese mice plasma at 10 mg/kg (p.o.) concentration; assay type: ADME, organism-based; set-up: dose 10 mg/kg, route oral; conditions: mouse, in vivo, po
[4] = biological target: Melanin-concentrating hormone receptor (Homo sapiens, UniProt Q969V1+Q99705); assay: Inhibition of Melanin-concentrating hormone (MCH) mediated [Ca2+] release in IMR-32 cells; assay type: functional, cell-based
[5] = Area under curve in diet-induced obese mice brain at 10 mg/kg (p.o.) concentration; assay type: ADME, organism-based; set-up: dose 10 mg/kg, route oral; conditions: mouse, in vivo, po
[6] = biological target: Melanin-concentrating hormone receptor 1 (Homo sapiens) (UniProt Q99705); assay: Inhibitory concentration against human Melanin-concentrating hormone receptor 1 expressed in IMR-32 cells using [125I]MCH
Mus musculus [7] = assay: Mean cumulative food intake of mice on day 7 after treatment with compound at 10 mg/kg; n=12; assay type: functional
Outline: (§1)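 DIO mice, kept on a high-fat diet (60 kcal % fat, 5.2 kcal/g) for about 16 weeks with ad libitum feeding. Given 10 mg/kg po by gavage qd for 14 days in 1% Tween 80/water at 4 mL/kg, alongside vehicle. Food weighed on the first day and periodically thereafter; cumulative intake reported at days 1, 5, 7, 11 and 14. Mean ± SEM, n = 12.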

Mus musculus [8] = assay: Mean cumulative food intake of mice on day 11 after treatment with compound at 10 mg/kg; n=12; assay type: functional; outline: as §1
Mus musculus [9] = assay: Body weight of the mice after treatment with the compound (10 mg/kg, p.o.) on day 0 (Vehicle=45.0 1 0.7); n=12; assay type: functional
Mus musculus [10] = assay: Percent change of mice body weight after treatment with the compound (10 mg/kg, p.o.) to that of vehicle; n=12; assay type: functional
Mus musculus [11] = assay: Body weight of the mice after treatment with the compound (10 mg/kg, p.o.) on day 14 (Vehicle=46.9 1 0.8); n=12; assay type: functional
Mus musculus [12] = assay: Mean cumulative food intake of mice on day 5 after treatment with compound at 10 mg/kg; n=12; assay type: functional; outline: as §1
Mus musculus [13] = assay: Mean cumulative food intake of mice on day 1 after treatment with compound at 10 mg/kg; n=12; assay type: functional; outline: as §1
Mus musculus [14] = assay: Mean cumulative food intake of mice on day 14 after treatment with compound at 10 mg/kg; n=12; assay type: functional; outline: as §1
Mus musculus [15] = assay: Mean cumulative food intake of mice on day 1 after treatment with compound at 30 mg/kg; n=12; assay type: functional
Outline: (§2)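 Chronic study in DIO mice fed a 60 kcal % fat diet ad libitum, dosed by oral gavage bid for 14 days at 30 or 100 mg/kg in 1% Tween 80/water (4 mL/kg). Food weighed on the first day and periodically thereafter. Cumulative intake reported on days 1, 5, 7, 11 and 14; mean ± SEM, n = 12.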

Mus musculus [16] = assay: Mean cumulative food intake of mice on day 11 after treatment with compound at 100 mg/kg; n=12; assay type: functional; outline: as §2
Mus musculus [17] = assay: Percent change of mice body weight after treatment with the compound (100 mg/kg, p.o.) to that of vehicle; assay type: functional
Mus musculus [18] = assay: Body weight of the mice after treatment with the compound (30 mg/kg, p.o.) on day 14 (Vehicle=46.9 1 0.8); assay type: functional
Mus musculus [19] = assay: Mean cumulative food intake of mice on day 14 after treatment with compound at 30 mg/kg; n=12; assay type: functional; outline: as §2
Mus musculus [20] = assay: Body weight of the mice after treatment with the compound (100 mg/kg, p.o.) on day 0 (Vehicle=45.0 1 0.7); assay type: functional
Mus musculus [21] = assay: Mean cumulative food intake of mice on day 7 after treatment with compound at 30 mg/kg; n=12; assay type: functional; outline: as §2
Mus musculus [22] = assay: Compound (100 mg/kg, bid) tested for reduction of fat mass in mice (vehicle=22.1); assay type: functional
Mus musculus [23] = assay: Mean cumulative food intake of mice on day 5 after treatment with compound at 100 mg/kg; n=12; assay type: functional; outline: as §2
Mus musculus [24] = assay: Mean cumulative food intake of mice on day 7 after treatment with compound at 100 mg/kg; n=12; assay type: functional; outline: as §2
Mus musculus [25] = assay: Mean cumulative food intake of mice on day 14 after treatment with compound at 100 mg/kg; n=12; assay type: functional; outline: as §2
Mus musculus [26] = assay: Mean cumulative food intake of mice on day 5 after treatment with compound at 30 mg/kg; n=12; assay type: functional; outline: as §2
Mus musculus [27] = assay: Mean cumulative food intake of mice on day 1 after treatment with compound at 100 mg/kg; n=12; assay type: functional; outline: as §2
[28] = Maximum brain compound (10mg/kg, p.o.) concentration in diet-induced obese mice; assay type: ADME, organism-based; set-up: dose 10 mg/kg, route oral; conditions: mouse, po
Mus musculus [29] = assay: Mean cumulative food intake of mice on day 11 after treatment with compound at 30 mg/kg; n=12; assay type: functional; outline: as §2
Mus musculus [30] = assay: Body weight of the mice after treatment with the compound (30 mg/kg, p.o.) on day 0 (Vehicle=45.0 1 0.7); assay type: functional
Mus musculus [31] = assay: Body weight of the mice after treatment with the compound (100 mg/kg, p.o.) on day 14 (Vehicle=46.9 1 0.8); assay type: functional
[32] = Area under curve in diet-induced obese mice plasma at 10 mg/kg (p.o.) concentration; n=3; assay type: ADME, organism-based; set-up: dose 10 mg/kg, route oral; conditions: mouse, in vivo, po
Mus musculus [33] = assay: Percent change of mice body weight after treatment with the compound (30 mg/kg, p.o.) to that of vehicle; assay type: functional
[34] = Area under curve in diet-induced obese mice brain at 10 mg/kg (p.o.) concentration; n=3; assay type: ADME, organism-based; set-up: dose 10 mg/kg, route oral; conditions: mouse, in vivo, po

## O=C(Cc1ccc(OCc2ccccc2)cc1)Nc1ccc2cnn(CCN3CCCC3)c2c1
[1]
  Cmax: 596 ng/mL
[2]
  IC50: 0.0014 µM
[3]
  AUC: 2.12 µg/h/mL
[4]
  IC50: 0.011 µM
[5]
  AUC: 1.33 µg·h/g

## O=C(Nc1ccc(Oc2ccccc2)cc1)Nc1ccc2c(cnn2CCN2CCC(F)(F)C2)c1
[6]
  IC50: 0.305 µM
[4]
  IC50: > 10 µM

## O=C(Nc1ccc(OCc2ccccc2)cc1)Nc1ccc2c(cnn2CCN2CCCC2)c1
[6]
  IC50: 0.0413 µM
[4]
  IC50: > 10 µM

## O=C(Nc1ccc2cnn(CCN3CCCC3)c2c1)NC1CCN(Cc2ccccc2)CC1
[6]
  IC50: 4.51 µM
[4]
  IC50: > 10 µM

## COC[C@@H]1CCCN1CCn1ncc2cc(NC(=O)Nc3ccc(Oc4ccccc4)cc3)ccc21
[6]
  IC50: 0.0387 µM
[4]
  IC50: 0.516 µM

## O=C(NCc1ccc(Oc2ccccc2)cc1)Nc1ccc2cnn(CCN3CCCC3)c2c1
[6]
  IC50: 0.0785 µM
[4]
  IC50: 0.626 µM

## O=C(Nc1ccc(Oc2ccccc2)cc1)Nc1ccc2c(cnn2CCCN2CCC(O)CC2)c1
[6]
  IC50: 0.0915 µM
[4]
  IC50: 0.894 µM

## CC(C)CNCCn1ncc2cc(NC(=O)Nc3ccc(Oc4ccccc4)cc3)ccc21
[6]
  IC50: 0.0018 µM
[4]
  IC50: 0.751 µM

## O=C(Nc1ccc(Oc2ccccc2)cc1)Nc1ccc2c(cnn2CCNC2CCCC2)c1
[6]
  IC50: 0.0024 µM
[4]
  IC50: 0.147 µM

## O=C(Nc1ccc(Oc2ccccc2)cc1)Nc1ccc2cnn(CCN3CCCC3)c2c1
[6]
  IC50: 0.581 µM
[4]
  IC50: > 10 µM

## O=C(NCCc1ccc(Oc2ccccc2)cc1)Nc1ccc2c(cnn2CCN2CCCC2)c1
[6]
  IC50: 0.545 µM
[4]
  IC50: > 10 µM

## O=C(Nc1ccc(Oc2ccccc2)cc1)Nc1cccc2c1cnn2CCN1CCCC1
[6]
  IC50: 1.85 µM
[4]
  IC50: > 10 µM

## CCN[C@@H](C)Cc1cccc(C(F)(F)F)c1 [DEXFENFLURAMINE]
Mus musculus [7]
  Activity: 17.8
Mus musculus [8]
  Activity: 31.1
Mus musculus [9]
  Body weight: 42.7 g
Mus musculus [10]
  Change in body weight: 9.12%
Mus musculus [11]
  Body weight: 39.8 g
Mus musculus [12]
  Activity: 8.44
Mus musculus [13]
  Activity: 0.89
Mus musculus [14]
  Activity: 39.9

## O=C(Nc1ccc(Oc2ccccc2)cc1)Nc1ccc2c(cnn2CCN2CCC(O)CC2)c1
[6]
  IC50: 6.13 µM
[4]
  IC50: > 10 µM

## COC[C@@H]1CCCN1CCCn1ncc2cc(NC(=O)Nc3ccc(Oc4ccccc4)cc3)ccc21
[6]
  IC50: 0.0829 µM
[4]
  IC50: 1.177 µM

## O=C(CNCc1ccc(Oc2ccccc2)cc1)Nc1ccc2ccn(CCN3CCCC3)c2c1
[2]
  IC50: 0.299 µM
[3]
  AUC: 1.16 µg/h/mL
[4]
  IC50: 1.81 µM
[5]
  AUC: 0.674 µg·h/g

## O=C(Nc1ccc(OCc2ccccc2)cc1)Nc1ccc2cnn(CCN3CCCC3)c2c1
[6]
  IC50: 0.113 µM
[4]
  IC50: 7.14 µM

## O=C1N(c2ccc(Oc3ccccc3)cc2)CCN1c1ccc2c(cnn2CCN2CCCC2)c1
[6]
  IC50: 0.0198 µM
[4]
  IC50: 1.12 µM

## NC(=O)C1CCN(CCCn2ncc3cc(NC(=O)Nc4ccc(Oc5ccccc5)cc4)ccc32)CC1
[6]
  IC50: 0.0406 µM
[4]
  IC50: 2.88 µM

## O=C(Nc1ccc(Oc2ccccc2)cc1)Nc1ccc2c(cnn2CCN2CCCC2)c1
Mus musculus [15]
  Activity: 3
Mus musculus [16]
  Activity: 23.6
Mus musculus [17]
  Change in body weight: -17.1%
Mus musculus [18]
  Body weight: 42.3 g
Mus musculus [19]
  Activity: 39.8
Mus musculus [20]
  Body weight: 42.5 g
Mus musculus [21]
  Activity: 20.1
Mus musculus [22]
  Activity: 16.6 g
Mus musculus [23]
  Activity: 7.86
Mus musculus [24]
  Activity: 13.6
Mus musculus [25]
  Activity: 29.4
[1]
  Cmax: 246 ng/mL
Mus musculus [26]
  Activity: 11.2
Mus musculus [27]
  Activity: 2.17
[28]
  Cmax: 260 ng/g
Mus musculus [29]
  Activity: 32.4
Mus musculus [30]
  Body weight: 42.3 g
Mus musculus [31]
  Body weight: 36.3 g
[32]
  AUC: 5.35 µg/h/g
Mus musculus [33]
  Change in body weight: -3.41%
[34]
  AUC: 1.43 µg/h/g

## O=C(Nc1ccc(OCc2ccccc2)cc1)Nc1cccc2c1cnn2CCN1CCCC1
[6]
  IC50: 1.05 µM
[4]
  IC50: > 10 µM

## O=C(NCc1ccc(Oc2ccccc2)cc1)Nc1ccc2c(cnn2CCN2CCCC2)c1
[6]
  IC50: 0.508 µM
[4]
  IC50: > 10 µM

## O=C(NCCc1ccc(Oc2ccccc2)cc1)Nc1ccc2cnn(CCN3CCCC3)c2c1
[1]
  Cmax: 86 ng/mL
[6]
  IC50: 0.0343 µM
[4]
  IC50: 0.178 µM
[32]
  AUC: 0.335 µg/h/g
[34]
  AUC: 0 µg/h/g

## NC(=O)C1CCN(CCn2ncc3cc(NC(=O)Nc4ccc(Oc5ccccc5)cc4)ccc32)CC1
[6]
  IC50: 0.134 µM
[4]
  IC50: 0.171 µM

## O=c1n(-c2ccc(Oc3ccccc3)cc2)ccn1-c1ccc2c(cnn2CCN2CCCC2)c1
[1]
  Cmax: 543 ng/mL
[6]
  IC50: 0.0059 µM
[28]
  Cmax: 183 ng/g
[4]
  IC50: 0.654 µM
[32]
  AUC: 1.35 µg/h/mL
[34]
  AUC: 1.71 µg/h/g
